Laboratory results from ChEMBL document CHEMBL1123290, “Synthesis, antimalarial activity, and quantitative structure-activity relationships of tebuquine and a series of related 5-[(7-chloro-4-quinolinyl)amino]-3-[(alkylamino)methyl] [1,1'-biphenyl]-2-ols and N omega-oxides” (1986).

How the values were obtained:
Type in all cases: functional
[1] = test system: Mus musculus; assay: Antimalarial activity, administered as a single subcutaneous dose of 80 mg/kg, 72 hrs post infection measured as number of mice (Mus musculus) surviving at 60 days post infection
In short: (§1)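 Mice were infected with a normal drug-sensitive Plasmodium berghei strain. At 72 h postinfection each received one subcutaneous dose of compound dissolved or suspended in peanut oil, in five-mouse groups per dose. The read-out was the number of mice alive at 60 days postinfection, which were scored as cured.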

[2] = test system: Plasmodium berghei; assay: Antimalarial activity as 60-day survivors in Plasmodium berghei infected mice (Mus musculus) after single 160mg/kg subcutaneous dose 72 hr post infection; in short: as §1
[3] = test system: Plasmodium berghei; assay: Antimalarial activity as 60-day survivors in infected mice (Mus musculus) after single 320mg/kg subcutaneous dose 72 hr post infection; in short: as §1
[4] = test system: Plasmodium berghei; assay: Change in mean survival time for control (average 6.2 days) versus treated mice (Mus musculus) 72 hrs after 10 mg/kg subcutaneous dose
[5] = test system: Plasmodium berghei; assay: Difference in mean survival time in mice (Mus musculus) (control = 6.2 days) after single 40mg/kg subcutaneous dose 72hr post infection
[6] = test system: Mus musculus; assay: Antimalarial activity, administered as a single subcutaneous dose of 640 mg/kg, 72 hrs post infection measured as number of mice (Mus musculus) surviving at 60 days post infection; in short: as §1
[7] = test system: Plasmodium berghei; assay: Change in mean survival time for control (average 6.2 days) versus treated mice (Mus musculus) 72 hrs after 20 mg/kg subcutaneous dose
[8] = test system: Plasmodium berghei; assay: Change in mean survival time for control (average 6.2 days) versus treated mice (Mus musculus) 72 hrs after […] subcutaneous dose
[9] = test system: Plasmodium berghei; assay: Change in mean survival time for control (average of 6.2 days) versus treated mice (Mus musculus) 72 hrs after 80 mg/kg subcutaneous dose
[10] = test system: Plasmodium berghei; assay: Change in mean survival time for control (average 6.2 days) versus treated mice (Mus musculus) 72 hrs after 160 mg/kg subcutaneous dose
[11] = test system: Mus musculus; assay: Antimalarial activity, administered as a single subcutaneous dose of 40 mg/kg, 72 hrs post infection measured as number of mice (Mus musculus) surviving at 60 days post infection; in short: as §1
[12] = test system: Plasmodium berghei; assay: Change in mean survival time for control (average 6.2 days) versus treated mice (Mus musculus) 72 hrs after […] subcutaneous dose
[13] = test system: Plasmodium berghei; assay: Change in mean survival time for control (average 6.2 days) versus treated mice (Mus musculus) 72 hrs after 5 mg/kg subcutaneous dose
[14] = test system: Plasmodium berghei; assay: Antimalarial activity in primary screen
[15] = test system: Plasmodium berghei; assay: Change in mean survival time for control (average 6.2 days) versus treated mice (Mus musculus) 72 hrs after 640 mg/kg subcutaneous dose
[16] = test system: Plasmodium berghei; assay: Change in mean survival time for control (average 6.2 days) versus treated mice (Mus musculus) 72 hrs after 320 mg/kg subcutaneous dose

| Compound | No. of mice cured [1] | No. of mice cured [2] | No. of mice cured [3] | Delta MST [4] [days] | Delta MST [5] [days] | No. of mice cured [6] | Delta MST [7] [days] | Delta MST [8] [days] | Delta MST [9] [days] | Delta MST [10] [days] | No. of mice cured [11] | Delta MST [12] [days] | Delta MST [13] [days] | ED30 [14] [mg/kg] | Delta MST [15] | Delta MST [16] [days] |
| --- | --- | --- | --- | --- | --- | --- | --- | --- | --- | --- | --- | --- | --- | --- | --- | --- |
| CCN(CC)Cc1cc(Nc2ccnc3cc(Cl)ccc23)ccc1O.Cl | 2 | 5 | 5 | 5.7 | 11.9 | 5 | 8.3 | – | – | – | – | – | – | – | – | – |
| CCN(CC)Cc1cc(Nc2ccnc3cc(Cl)ccc23)cc(-c2ccccc2F)c1O | – | 2 | 5 | 12.8 | 18.4 | 5 | 16.4 | 0 | 26.2 | 33.1 | 1 | 0.4 | 4.4 | 26.8 | – | – |
| CCN(CC)Cc1cc(Nc2ccnc3cc(Cl)ccc23)cc(-c2ccc(Cl)c(Cl)c2)c1O | 4 | 4 | 5 | 0.9 | 23.7 | 3 | 15.7 | -0.1 | 33.4 | 21.4 | 3 | -0.3 | 0.1 | 22.7 | 10.9 days | – |
| CCN(CC)Cc1cc(Nc2ccnc3cc(Cl)ccc23)cc(-c2ccc(F)cc2)c1O | – | – | – | – | 13.4 | – | – | – | – | 12.8 | 2 | – | – | 8.8 | 14.8 days | – |
| CCN(CC)Cc1cc(Nc2ccnc3cc(Cl)ccc23)cc(-c2ccccc2OC)c1O | 2 | 2 | 2 | 2.6 | 9.4 | 5 | 6.2 | -0.2 | 14.9 | 18.9 | – | 0.2 | 0.4 | 74 | – | 37.9 |
| Oc1c(CN2CCCC2)cc(Nc2ccnc3cc(Cl)ccc23)cc1-c1ccc(Cl)c(Cl)c1 | 1 | 4 | 3 | 0.1 | 18.5 | 3 | 8.3 | -0.1 | 30.2 | – | – | -0.1 | – | – | 33.9 days | 25.9 |
| CCN(CC)Cc1cc(Nc2ccnc3cc(Cl)ccc23)cc(-c2cc(OC)ccc2OC)c1O | – | – | – | – | 3.8 | – | 0 | – | 3.6 | 4 | – | – | – | 9680 | 8.6 days | 8.8 |
| CC(C)(C)NCc1cc(C(C)(C)C)cc(-c2ccc(Cl)cc2)c1O | – | 5 | 5 | – | 12.9 | 5 | 5.1 | – | 15.7 | – | – | – | – | – | – | – |
| CCN(CC)Cc1cc(Nc2ccnc3cc(Cl)ccc23)cc(-c2ccc(OC)cc2)c1O | 1 | 2 | 3 | 2.9 | 7.3 | 5 | 4.3 | 0.5 | 12.4 | 16.1 | – | 0.1 | 1.3 | 112 | – | 28.9 |
| CCN(CC)Cc1cc(Nc2ccnc3cc(Cl)ccc23)cc(-c2ccccn2)c1O | – | – | 3 | – | 3.8 | 3 | 2.6 | – | 7.8 | 11.2 | – | – | – | 160 | 25.3 days | 15.8 |
| Oc1c(CNC23CC4CC(CC(C4)C2)C3)cc(Nc2ccnc3cc(Cl)ccc23)cc1-c1ccc(Cl)cc1 | 4 | 4 | 5 | 0.1 | 18.5 | 2 | 7.5 | -0.5 | 23 | 39 | – | -0.3 | -0.3 | – | 19 days | – |
| CCN(CC)Cc1cc(Nc2cc[n+]([O-])c3cc(Cl)ccc23)ccc1O | – | 3 | 5 | – | – | 3 | – | – | – | – | – | – | – | – | – | – |
| CCN(CC)Cc1cc(Nc2ccnc3cc(Cl)ccc23)cc(-c2ccc(OC)c(OC)c2)c1O | – | – | – | – | 3.8 | 1 | 1.2 | – | 5.4 | 8.6 | – | – | – | 927 | 13.1 | 12 |
| CCN(CC)Cc1cc(Nc2ccnc3cc(Cl)ccc23)cc(CN(CC)CC)c1O [CYLCLOQUINE] | 2 | 4 | 5 | 11.5 | 19.1 | 5 | 15.1 | – | – | – | – | – | – | – | – | – |
